Measurements as given in publication PMC9060504 (Proceedings of the National Academy of Sciences of the …, 2022).
One block for each compound: values may come before it.

What was measured:
[1] = target: T1, STIM1 together with Orai3 (Homo sapiens, UniProt Q9BRQ5); settings: cited from earlier work
[2] = target: STIM1 and Orai1 (CRAC channel) (Homo sapiens, UniProt Q96D31); assay: Whole-cell patch-clamp CRAC current in HEK293 cells expressing STIM1 and Orai1; assay type: cell-based
[3] = target: STIM1 together with Orai2 (Homo sapiens, UniProt Q96SN7); assay: Whole-cell patch-clamp CRAC current in cells coexpressing STIM1 and Orai2; assay type: cell-based
Sequence of STIM1 together with Orai2 (Q96SN7 whole entry): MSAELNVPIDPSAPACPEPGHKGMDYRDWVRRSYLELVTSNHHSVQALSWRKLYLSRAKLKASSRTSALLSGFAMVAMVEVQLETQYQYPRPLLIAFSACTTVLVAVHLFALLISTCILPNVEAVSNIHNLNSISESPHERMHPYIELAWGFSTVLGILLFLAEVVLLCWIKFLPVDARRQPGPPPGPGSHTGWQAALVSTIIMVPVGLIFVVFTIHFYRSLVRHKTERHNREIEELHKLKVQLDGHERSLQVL

[4] = target: T1, STIM1 together with Orai3; assay: Whole-cell patch-clamp CRAC current in cells coexpressing STIM1 and Orai3; assay type: cell-based
[5] = target: T2, Orai3 (Homo sapiens, UniProt Q9BRQ5); assay: Current recording, HEK293 cells expressing Orai3 alone; assay type: cell-based; settings: 100 μM, with or without 360 nm light
[6] = target: T3, Orai1 (Homo sapiens, UniProt Q96D31); assay type: cell-based; settings: Orai1 alone, 100 μM, with or without 360 nm light
Target sequence in this assay (Q96D31 whole entry): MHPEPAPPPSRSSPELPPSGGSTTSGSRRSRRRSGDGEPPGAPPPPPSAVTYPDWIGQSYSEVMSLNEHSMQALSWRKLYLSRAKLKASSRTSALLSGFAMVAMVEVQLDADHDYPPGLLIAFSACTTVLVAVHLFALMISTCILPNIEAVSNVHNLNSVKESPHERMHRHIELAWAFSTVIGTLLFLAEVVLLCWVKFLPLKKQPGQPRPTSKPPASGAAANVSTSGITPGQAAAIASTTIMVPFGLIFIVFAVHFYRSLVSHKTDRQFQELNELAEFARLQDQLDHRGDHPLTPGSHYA

[7] = target: Orai1 V102A (Homo sapiens, UniProt Q96D31, V102A); assay: Current recording, constitutively open Orai1 V102A mutant; assay type: cell-based; settings: 10 μM
Sequence of Orai1 V102A (Q96D31 whole entry V102A, the tested form may be a part): as the sequence (Q96D31 whole entry) above, with V102A counted along it
Procedure, shortened: (§1)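 Whole-cell currents were recorded from cells expressing the Orai1 mutant or the chimera (the chimera with STIM1). Cells were superfused with extracellular solution containing 10 mM Ca2+, with or without 10 μM test compound or 10 μM La3+. During recording, cells were kept dark or illuminated at the indicated wavelengths. Time courses and I-V plots were collected.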

[8] = target: Orai1 P245L (Homo sapiens, UniProt Q96D31, P245L); assay: Current recording, constitutively open Orai1 P245L mutant; assay type: cell-based; settings: 10 μM
Sequence of Orai1 P245L (Q96D31 whole entry P245L): as the sequence (Q96D31 whole entry) above, with P245L counted along it
Procedure, shortened: as §1

[9] = tested on: O3N–O1C chimeric Orai channel; assay: Current recording, STIM1 with chimeric O3N–O1C channel; assay type: cell-based; settings: 10 μM
Procedure, shortened: as §1

[10] = tested on: O1N–O3C chimeric Orai channel; assay: Current recording, STIM1 with chimeric O1N–O3C channel; assay type: cell-based; settings: 10 μM
Procedure, shortened: as §1

[11] = tested on: SOCE in HEK293 cells; assay: Ca2+ imaging of SOCE in HEK293 cells; assay type: cell-based; settings: 100 μM, 1 mM Ca2+, TG
[12] = target: T3, Orai1; assay: Ca2+ imaging of SOCE, Orai TKO HEK293 cells expressing STIM1 and Orai1; assay type: cell-based; settings: 100 μM, dark
Target sequence in this assay (Q96D31 whole entry): as the sequence (Q96D31 whole entry) above
Target sequence in this assay (Q13586 23-685 partner): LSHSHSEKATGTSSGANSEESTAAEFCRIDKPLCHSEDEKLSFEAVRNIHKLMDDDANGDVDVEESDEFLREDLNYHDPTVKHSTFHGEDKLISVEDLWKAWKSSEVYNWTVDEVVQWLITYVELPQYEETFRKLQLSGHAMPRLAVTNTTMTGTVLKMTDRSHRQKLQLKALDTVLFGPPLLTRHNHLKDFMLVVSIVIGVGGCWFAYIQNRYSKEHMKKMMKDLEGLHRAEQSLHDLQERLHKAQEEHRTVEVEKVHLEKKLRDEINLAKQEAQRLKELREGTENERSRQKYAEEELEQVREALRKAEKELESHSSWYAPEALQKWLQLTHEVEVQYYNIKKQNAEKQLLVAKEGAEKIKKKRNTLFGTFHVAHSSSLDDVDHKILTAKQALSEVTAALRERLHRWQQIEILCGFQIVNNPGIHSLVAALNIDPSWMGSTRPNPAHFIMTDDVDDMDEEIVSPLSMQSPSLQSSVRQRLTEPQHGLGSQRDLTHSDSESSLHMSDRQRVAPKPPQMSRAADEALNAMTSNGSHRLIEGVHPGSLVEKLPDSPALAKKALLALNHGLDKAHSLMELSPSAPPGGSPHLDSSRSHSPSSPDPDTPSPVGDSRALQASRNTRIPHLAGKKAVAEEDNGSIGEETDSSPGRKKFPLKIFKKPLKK

[13] = target: Orai2 (Homo sapiens, UniProt Q96SN7); assay: Ca2+ imaging of SOCE, Orai TKO HEK293 cells expressing STIM1 and Orai2; assay type: cell-based; settings: 100 μM, dark
Sequence of Orai2 (Q96SN7 whole entry): as the sequence (Q96SN7 whole entry) above

[14] = target: T2, Orai3; assay: Ca2+ imaging of SOCE, Orai TKO HEK293 cells expressing STIM1 and Orai3; assay type: cell-based; settings: 100 μM, dark
[15] = tested on: InsP3R; assay: Ca2+ imaging of IP3-mediated ER Ca2+ release in STIM DKO cells; assay type: cell-based; settings: 100 μM
Procedure, shortened: (§2)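 Cells were loaded with 5 μM Cal-590 in Ringer's solution for 60 min, excited at 560 nm, and imaged every 3 or 10 s. Each experiment recorded 10 to 97 cells, and their responses were averaged. The Ca2+ change after activating each transport mechanism with 100 μM test compound present was normalized to the change in DMSO-treated control cells.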

[16] = target: TRPC3 (Homo sapiens, UniProt Q13507); assay: Ca2+ imaging of TRPC3-mediated Ca2+ influx in STIM DKO cells; assay type: cell-based; settings: 100 μM
Sequence of TRPC3 (Q13507 whole entry, species assumed): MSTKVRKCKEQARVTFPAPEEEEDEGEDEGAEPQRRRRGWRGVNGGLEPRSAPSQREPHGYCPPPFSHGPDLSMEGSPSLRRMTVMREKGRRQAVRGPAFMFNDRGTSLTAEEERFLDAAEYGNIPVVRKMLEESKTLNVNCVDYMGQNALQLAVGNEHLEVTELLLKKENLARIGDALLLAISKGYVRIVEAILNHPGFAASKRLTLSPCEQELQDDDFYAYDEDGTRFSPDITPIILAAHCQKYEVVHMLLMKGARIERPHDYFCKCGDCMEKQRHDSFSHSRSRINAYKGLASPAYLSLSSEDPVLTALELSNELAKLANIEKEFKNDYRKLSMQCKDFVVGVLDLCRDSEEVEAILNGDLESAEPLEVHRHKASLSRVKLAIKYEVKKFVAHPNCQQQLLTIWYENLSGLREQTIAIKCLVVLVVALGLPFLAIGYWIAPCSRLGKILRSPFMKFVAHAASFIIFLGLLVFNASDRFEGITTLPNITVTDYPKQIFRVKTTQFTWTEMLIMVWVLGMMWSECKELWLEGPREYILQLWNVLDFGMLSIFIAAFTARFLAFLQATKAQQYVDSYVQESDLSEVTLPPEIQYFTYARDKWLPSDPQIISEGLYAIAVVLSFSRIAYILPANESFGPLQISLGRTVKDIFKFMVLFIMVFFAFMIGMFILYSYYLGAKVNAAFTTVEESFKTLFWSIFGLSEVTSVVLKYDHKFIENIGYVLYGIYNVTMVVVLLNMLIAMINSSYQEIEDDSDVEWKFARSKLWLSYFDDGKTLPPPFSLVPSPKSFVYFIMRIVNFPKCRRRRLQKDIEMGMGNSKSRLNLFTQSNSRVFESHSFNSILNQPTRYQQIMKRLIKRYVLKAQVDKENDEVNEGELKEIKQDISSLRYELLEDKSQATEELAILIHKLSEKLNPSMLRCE
Procedure, shortened: as §2

[17] = target: TRPC6 (Homo sapiens, UniProt Q9Y210); assay: Ca2+ imaging of TRPC6-mediated Ca2+ influx in STIM DKO cells; assay type: cell-based; settings: 100 μM
Procedure, shortened: as §2

[18] = target: TRPV1 (Homo sapiens, UniProt Q8NER1); assay: Ca2+ imaging of TRPV1-mediated Ca2+ influx in STIM DKO cells; assay type: cell-based; settings: 100 μM
Sequence of TRPV1 (Q8NER1 whole entry, species assumed): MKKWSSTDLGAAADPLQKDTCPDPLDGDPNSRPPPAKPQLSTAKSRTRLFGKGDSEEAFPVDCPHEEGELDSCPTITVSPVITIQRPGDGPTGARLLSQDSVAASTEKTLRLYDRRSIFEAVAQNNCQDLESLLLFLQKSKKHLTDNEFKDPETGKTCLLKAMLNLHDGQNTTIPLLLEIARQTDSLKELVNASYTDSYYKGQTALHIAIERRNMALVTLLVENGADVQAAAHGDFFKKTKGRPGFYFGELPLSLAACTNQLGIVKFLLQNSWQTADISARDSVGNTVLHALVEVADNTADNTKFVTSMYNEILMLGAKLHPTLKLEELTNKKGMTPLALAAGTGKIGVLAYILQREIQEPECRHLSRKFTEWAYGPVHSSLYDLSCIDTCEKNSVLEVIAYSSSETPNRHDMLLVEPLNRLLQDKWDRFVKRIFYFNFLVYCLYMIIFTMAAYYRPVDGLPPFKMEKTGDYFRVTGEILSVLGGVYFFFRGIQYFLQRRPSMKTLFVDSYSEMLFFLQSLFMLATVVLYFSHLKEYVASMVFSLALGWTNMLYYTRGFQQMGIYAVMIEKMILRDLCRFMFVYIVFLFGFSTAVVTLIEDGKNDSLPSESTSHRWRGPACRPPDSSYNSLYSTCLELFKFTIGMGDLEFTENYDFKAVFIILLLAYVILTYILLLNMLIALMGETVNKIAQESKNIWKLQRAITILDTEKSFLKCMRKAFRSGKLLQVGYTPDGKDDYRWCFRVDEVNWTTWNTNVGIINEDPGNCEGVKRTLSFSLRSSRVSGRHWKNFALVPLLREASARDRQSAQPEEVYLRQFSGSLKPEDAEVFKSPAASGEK
Procedure, shortened: as §2

[19] = target: NCX1 (Homo sapiens, UniProt P32418); assay: Ca2+ imaging of reverse Na+/Ca2+ exchange in cells overexpressing NCX1; assay type: cell-based
Sequence of NCX1 (P32418 36-973): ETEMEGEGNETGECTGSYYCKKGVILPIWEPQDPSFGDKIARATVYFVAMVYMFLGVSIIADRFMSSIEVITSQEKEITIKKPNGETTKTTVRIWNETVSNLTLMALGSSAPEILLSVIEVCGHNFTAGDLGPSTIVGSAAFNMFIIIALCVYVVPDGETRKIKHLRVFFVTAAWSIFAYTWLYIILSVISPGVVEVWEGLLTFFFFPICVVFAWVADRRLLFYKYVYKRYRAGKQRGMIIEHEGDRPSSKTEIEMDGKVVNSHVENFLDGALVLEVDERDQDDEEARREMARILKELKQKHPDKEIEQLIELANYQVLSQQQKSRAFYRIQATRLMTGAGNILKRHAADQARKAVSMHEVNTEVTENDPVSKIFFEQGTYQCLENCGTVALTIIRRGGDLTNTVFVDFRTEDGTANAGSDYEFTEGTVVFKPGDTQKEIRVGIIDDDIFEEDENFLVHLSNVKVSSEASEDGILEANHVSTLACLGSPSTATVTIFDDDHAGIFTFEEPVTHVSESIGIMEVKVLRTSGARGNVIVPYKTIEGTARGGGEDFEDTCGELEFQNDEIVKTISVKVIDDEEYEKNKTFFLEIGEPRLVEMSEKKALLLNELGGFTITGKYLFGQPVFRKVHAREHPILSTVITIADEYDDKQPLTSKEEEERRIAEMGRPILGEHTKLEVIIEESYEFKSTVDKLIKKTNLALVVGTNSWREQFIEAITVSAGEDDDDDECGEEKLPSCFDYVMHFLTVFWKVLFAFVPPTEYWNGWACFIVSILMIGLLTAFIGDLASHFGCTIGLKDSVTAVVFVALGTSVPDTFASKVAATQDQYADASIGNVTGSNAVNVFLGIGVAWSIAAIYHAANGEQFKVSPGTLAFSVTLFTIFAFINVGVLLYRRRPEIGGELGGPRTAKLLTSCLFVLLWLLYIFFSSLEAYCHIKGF
Procedure, shortened: as §2

[20] = target: STIM1 (Homo sapiens, UniProt Q13586); assay: TIRFM of STIM1 clustering at ER–PM junctions; assay type: cell-based; settings: 100 μM, after ER Ca2+ depletion with TG
Sequence of STIM1 (Q13586 23-685, species assumed): as the sequence (Q13586 23-685 partner) above
Procedure, shortened: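 TIRFM used a 100× (N.A. 1.49) objective. STIM1-mCherry cells were held in zero-Ca2+ solution with 400 nM thapsigargin for 10 min, then received 100 μM test compound and were imaged before and 20 min after. Orai1-EGFP/STIM1-mCherry cells were preincubated with 100 μM compound in zero Ca2+ and imaged before and 10 min after adding 400 nM thapsigargin.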

[21] = tested on: NFAT transcription in Jurkat NFAT-P/Luciferase (JNL) cells; assay: NFAT-dependent luciferase assay in JNL cells; assay type: cell-based, human; settings: 100 μM
[22] = tested on: EMT6-GFP murine breast cancer cells; assay: Pulmonary metastatic assay; assay type: in vivo, mouse
Procedure, shortened: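 EMT6-GFP cells were treated for 1 h with 1% DMSO or 200 µM test compound, with or without 10 s of 365 nm light (16 mW/cm²) at 0, 30 and 60 min. They were then washed and injected into the tail vein of 8-wk BALB/c mice (5 × 10⁴ cells). After 20 min, lungs were perfused, agarose-inflated and cut into 1–2 mm slices. Slices were cultured 7 d at 37 °C, and GFP⁺ colonies counted (3 slices/mouse, 5 mice/group). GFP⁺ cell percentage was then measured by flow cytometry.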

[23] = tested on: SOCE in TG neurons; assay: Ca2+ imaging of SOCE in cultured trigeminal ganglion neurons; assay type: cell-based, mouse; settings: 100 μM
Procedure, shortened: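 Mouse trigeminal ganglion neurons were acutely dissociated, cultured and loaded with Cal-590. They were held for 10 min in Ca2+-free solution with 1 μM thapsigargin, with or without 100 μM test compound. SOCE was then induced by superfusion with 0.5 mM Ca2+, without or with 360 nm illumination. Fluorescence time courses came from n = 71 to 179 cells per group.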

[24] = tested on: capsaicin-induced nocifensive behavior; assay: Capsaicin-induced forelimb eye wiping test; assay type: in vivo, mouse
Procedure, shortened: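 Male C57BL/6JOLAHSD mice (3–4 wk, 5–6 per group) were handled for 2 d and habituated to the cage for 10 min. A 10-μL drop went to the right eye: vehicle (0.1% ethanol in SES), 1 μM capsaicin, 100 μM test compound, or capsaicin plus compound. Forelimb wipes were counted for 5 min, starting 5 min after dosing. Where used, 365 nm light (16 mW/cm², 3 cm, 60 s) was given and counting began 5 min later. Light alone was also tested.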

[25] = Trans:cis isomer ratio by 1H NMR; assay type: physicochemical
[26] = Photostability under repeated illumination; assay type: physicochemical; settings: eight cycles 365/520 nm, 1% DMSO in PBS
Procedure, shortened: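 Test compound at 26 μM in 1% DMSO/PBS was exposed to eight cycles of alternating 5-min 365 nm and 520 nm LED illumination. Absorbance at 329 nm was recorded throughout.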

[27] = cells treated with 200 μM, no illumination

Sequence of STIM1 and Orai1 (CRAC channel) (Q96D31 whole entry): as the sequence (Q96D31 whole entry) above
Sequence of STIM1 and Orai1 (CRAC channel) (Q13586 23-685 partner): as the sequence (Q13586 23-685 partner) above

SMILES: O=C(Nc1ccn(Cc2ccccc2Oc2ccccc2)n1)c1c(F)cccc1F [GSK5503A]
Sensitivity of Orai3 current [1]: sensitive

SMILES: O=C(Nc1ccn(Cc2ccc(O)cc2C(F)(F)F)n1)c1c(F)cccc1F [GSK7975A]
Sensitivity of Orai3 current [1]: sensitive

Control of channel activity when infused into the cytosol via the patch pipette ([2]; 0.5 mM in pipette solution): failed to do so | Ki ([2]; Ki, dose-inhibition analysis, HEK293 STIM1+Orai1, LOCI-1 n = 3, LOCI-2 n = 4): 5.5 ± 0.26 µM | Restoration of inhibited current by 360 nm light ([2]; LOCI-1 10 μM, LOCI-2 10 μM, 2-APB 100 μM): fully restored | Ki [3]: 15.5 ± 1.8 µM | Ki [4]: 131 ± 24 µM | inhibition at 100 µM ([4]; read-out: Average inhibition of Orai3 activity): ~35% | Current change on application [5]: did not induce a notable current change | Current change on application [6]: did not induce a notable current change | Effect on Orai1 V102A current [7]: negligible effect | Effect on Orai1 P245L current [8]: strongly inhibited | Effect on SOCE mediated by Orai1 [12]: strongly inhibits | Effect on SOCE mediated by Orai2 [13]: strongly inhibits | Effect on SOCE mediated by Orai3 [14]: not | Effect on TRPC3-mediated Ca2+ influx [16]: did not affect | Effect on TRPC6-mediated Ca2+ influx [17]: did not affect | Effect on TRPV1-mediated Ca2+ influx [18]: did not affect | TRPV1 activity in presence of cis or trans conformations ([18]; HEK293 STIM DKO cells expressing TRPV1): unchanged | Effect on sodium–calcium exchange activity [19]: did not inhibit | Effect on clustering of STIM1 in puncta at ER–PM junctions [20]: did not affect | Trans isomer content, dark-adapted [25]: 94% | Photofatigue on repeated illumination [26]: without significant photofatigue
SMILES: OB(O)c1ccc(/N=N/c2ccccc2)cc1 [LOCI-1]
Effect on O3N–O1C channel current [9]: small and inconsistent effect | Effect on O1N–O3C channel current [10]: strongly inhibited | Effect on SOCE [11]: inhibited | Effect on IP3-mediated Ca2+ release [15]: did not affect | Inhibition of NFAT transcription ([21]; 16 h, in the dark): more than 80% | NFAT transcription after 365 nm light ([21]; two pulses of 365 nm light): fully restore transcription to control levels | GFP-positive cancer cells in lung tissue ([22]; cells treated with 200 μM and 365 nm illumination): ~1.3% | GFP-positive cancer cells in lung tissue [22, 27]: ~0.65% | Number of metastatic colonies vs DMSO [22, 27]: significantly fewer metastatic colonies | Effect on SOCE in TG neurons [23]: inhibited | Eye wiping response, applied alone ([24]; 100 μM alone, topical to eye): neither LOCI-1 nor 365 nm light elicits an appreciable nocifensive behavior | Inhibitory effect on eye wiping after a pulse of 365 nm light ([24]; 100 μM with 1 μM capsaicin, 365 nm 60 s): fully reversed | Eye wiping response, cotreatment with capsaicin ([24]; 100 μM with 1 μM capsaicin, topical to eye, vs capsaicin alone): significantly lower responses
